Assay results reported in ChEMBL document CHEMBL1275448, “Identification of a novel multidrug efflux pump of Mycobacterium tuberculosis” (2008).
In brackets after ≈: the same amount, converted by molar mass.

How the values were obtained:
Type in all cases: functional
[1] = test system: Mycobacterium tuberculosis variant bovis BCG; experiment: Antimicrobial activity against Mycobacterium bovis BCG ML1058 carrying transposon IS1096::Km inserted at +320bp of lprR gene by microplate Alamar blue assay
Procedure, shortened: (§1)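 Whole-cell M. bovis BCG (Institut Pasteur) MABA; mutants carried IS1096::Km insertions. Growth was in Middlebrook 7H9 with 0.2% glycerol, 0.05% Tween 80 and 10% OADC. Final drug ranges: ampicillin 62.5–2,000 μg/ml, vancomycin 1.25–40 μg/ml, streptomycin 0.25–8 μg/ml, chloramphenicol 4–128 μg/ml, tetracycline 0.5–16 μg/ml. MIC was the lowest concentration cutting viability ≥90%, read by fluorescence (ex 530/em 590 nm, room temperature).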

[2] = test system: Mycobacterium tuberculosis variant bovis BCG; experiment: Antimicrobial activity against Mycobacterium bovis BCG ML1046 carrying transposon IS1096::Km inserted at +33bp of bcg2743 gene by microplate Alamar blue assay; procedure, shortened: as §1
[3] = test system: Mycobacterium tuberculosis variant bovis BCG; experiment: Antimicrobial activity against Mycobacterium bovis BCG ML1052 carrying transposon IS1096::Km inserted at +78bp of bcg2824 gene by microplate Alamar blue assay; procedure, shortened: as §1
[4] = test system: Mycolicibacterium smegmatis; experiment: Antimicrobial activity against Mycobacterium smegmatis overexpressing rv0194 gene by microplate Alamar blue assay
Procedure, shortened: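 M. smegmatis SMR5 carried either control plasmid pMS2 or rv0194 expression vector pML655. Cells were grown at 37°C in Middlebrook 7H9 with 0.2% glycerol and 0.05% Tween 80, then tested by microplate Alamar blue assay. MIC was the lowest antibiotic concentration reducing culture viability by ≥90%, read by fluorescence (ex 530/em 590 nm, room temperature).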

[5] = test system: Mycobacterium tuberculosis variant bovis BCG; experiment: Antimicrobial activity against Mycobacterium bovis BCG ML1047 carrying transposon IS1096::Km inserted at +544bp of fadD23 gene by microplate Alamar blue assay; procedure, shortened: as §1
[6] = test system: Mycobacterium tuberculosis variant bovis BCG; experiment: Antimicrobial activity against Mycobacterium bovis BCG ML1050 carrying transposon IS1096::Km inserted at +41bp of bcg2827 gene by microplate Alamar blue assay; procedure, shortened: as §1
[7] = test system: Mycobacterium tuberculosis variant bovis BCG; experiment: Antimicrobial activity against Mycobacterium bovis BCG ML1065 carrying transposon IS1096::Km inserted at +96bp of bcg0061 gene by microplate Alamar blue assay; procedure, shortened: as §1
[8] = test system: Mycobacterium tuberculosis variant bovis BCG; experiment: Antimicrobial activity against Mycobacterium bovis BCG ML1051 carrying transposon IS1096::Km inserted at -420bp of bcg2965 gene by microplate Alamar blue assay; procedure, shortened: as §1
[9] = test system: Mycobacterium tuberculosis variant bovis BCG; experiment: Antimicrobial activity against Mycobacterium bovis BCG ML1041 carrying transposon IS1096::Km inserted at +1707bp of ppe24 gene by microplate Alamar blue assay; procedure, shortened: as §1
[10] = test system: Mycobacterium tuberculosis variant bovis BCG; experiment: Antimicrobial activity against Mycobacterium bovis BCG ML1007 carrying transposon IS1096::Km inserted at +988bp of ppe53 gene by microplate Alamar blue assay; procedure, shortened: as §1
[11] = test system: Mycobacterium tuberculosis variant bovis BCG; experiment: Antimicrobial activity against Mycobacterium bovis BCG ML1048 carrying transposon IS1096::Km inserted at +519bp of bcg1567c gene by microplate Alamar blue assay; procedure, shortened: as §1
[12] = test system: Mycobacterium tuberculosis variant bovis BCG; experiment: Antimicrobial activity against Mycobacterium bovis BCG ML1069 carrying transposon IS1096::Km inserted at +205bp of gmhA gene by microplate Alamar blue assay; procedure, shortened: as §1
[13] = test system: Mycobacterium tuberculosis variant bovis BCG; experiment: Antimicrobial activity against Mycobacterium bovis BCG ML1038 carrying transposon IS1096::Km inserted at +78bp of bcg2735 gene by microplate Alamar blue assay; procedure, shortened: as §1
[14] = test system: Mycobacterium tuberculosis variant bovis BCG; experiment: Antimicrobial activity against Mycobacterium bovis BCG ML1034 carrying transposon IS1096::Km inserted at -54bp of bcg0231 gene by microplate Alamar blue assay; procedure, shortened: as §1
[15] = test system: Mycobacterium tuberculosis variant bovis BCG; experiment: Antimicrobial activity against Mycobacterium bovis BCG ML1044 carrying transposon IS1096::Km inserted at -178bp of ppe33b gene by microplate Alamar blue assay; procedure, shortened: as §1
[16] = test system: Mycobacterium tuberculosis variant bovis BCG; experiment: Antimicrobial activity against Mycobacterium bovis BCG ML1012 carrying transposon IS1096::Km inserted at +1255bp of bcg3960c gene by microplate Alamar blue assay; procedure, shortened: as §1
[17] = test system: Mycobacterium tuberculosis variant bovis BCG; experiment: Antimicrobial activity against Mycobacterium bovis BCG ML1036 carrying transposon IS1096::Km inserted at +277bp of agpS gene by microplate Alamar blue assay; procedure, shortened: as §1
[18] = test system: Mycobacterium tuberculosis variant bovis BCG; experiment: Antimicrobial activity against Mycobacterium bovis BCG ML1064 carrying transposon IS1096::Km inserted at +569bp of lppB gene by microplate Alamar blue assay; procedure, shortened: as §1
[19] = test system: Mycobacterium tuberculosis variant bovis BCG; experiment: Antimicrobial activity against Mycobacterium bovis BCG ML1062 carrying transposon IS1096::Km inserted at -18bp of pks11 gene by microplate Alamar blue assay; procedure, shortened: as §1
[20] = test system: Mycobacterium tuberculosis variant bovis BCG; experiment: Antimicrobial activity against Mycobacterium bovis BCG ML1009 carrying transposon IS1096::Km inserted at +368bp of cyp121 gene by microplate Alamar blue assay; procedure, shortened: as §1
[21] = test system: Mycobacterium tuberculosis variant bovis BCG; experiment: Antimicrobial activity against Mycobacterium bovis BCG ML1034 by microplate Alamar blue assay; procedure, shortened: as §1
[22] = test system: Mycobacterium tuberculosis variant bovis BCG; experiment: Antimicrobial activity against Mycobacterium bovis BCG ML1006 carrying transposon IS1096::Km inserted at +720bp of bcg3787 gene by microplate Alamar blue assay; procedure, shortened: as §1
[23] = test system: Mycobacterium tuberculosis variant bovis BCG; experiment: Antimicrobial activity against Mycobacterium bovis BCG ML1037 carrying transposon IS1096::Km inserted at +1765bp of bcg3693 gene by microplate Alamar blue assay; procedure, shortened: as §1
[24] = test system: Mycobacterium tuberculosis variant bovis BCG; experiment: Antimicrobial activity against Mycobacterium bovis BCG ML1025 carrying transposon IS1096::Km inserted at +435bp of bcg3145 gene by microplate Alamar blue assay; procedure, shortened: as §1
[25] = test system: Mycobacterium tuberculosis variant bovis BCG; experiment: Antimicrobial activity against Mycobacterium bovis BCG ML1040 carrying transposon IS1096::Km inserted at +1930bp of papA2 gene by microplate Alamar blue assay; procedure, shortened: as §1
[26] = test system: Mycobacterium tuberculosis variant bovis BCG; experiment: Antimicrobial activity against Mycobacterium bovis BCG ML1030 carrying transposon IS1096::Km inserted at +849bp of bcg1988c gene by microplate Alamar blue assay; procedure, shortened: as §1
[27] = test system: Mycobacterium tuberculosis variant bovis BCG; experiment: Antimicrobial activity against Mycobacterium bovis BCG ML1042 carrying transposon IS1096::Km inserted at -509bp of bcg2123c/pe22 gene by microplate Alamar blue assay; procedure, shortened: as §1
[28] = test system: Mycolicibacterium smegmatis; experiment: Resistance factor, ratio of MIC for Mycobacterium smegmatis overexpressing rv0194 gene to MIC for wild-type Mycobacterium smegmatis SMR5
Procedure, shortened: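 Resistance factor is the MABA MIC for M. smegmatis expressing rv0194 divided by the MIC for wild-type SMR5. MIC was the lowest concentration giving ≥90% viability reduction by fluorescence (ex 530/em 590 nm).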

[29] = test system: Mycobacterium tuberculosis variant bovis BCG; experiment: Antimicrobial activity against Mycobacterium bovis BCG ML1061 carrying transposon IS1096::Km inserted at +19bp of lppA gene by microplate Alamar blue assay; procedure, shortened: as §1
[30] = test system: Mycobacterium tuberculosis variant bovis BCG; experiment: Antimicrobial activity against Mycobacterium bovis BCG ML1013 carrying transposon IS1096::Km inserted at +923bp of cpsY gene by microplate Alamar blue assay; procedure, shortened: as §1
[31] = test system: Mycobacterium tuberculosis variant bovis BCG; experiment: Antimicrobial activity against Mycobacterium bovis BCG ML1053 carrying transposon IS1096::Km inserted at +271bp of bcg2326c gene by microplate Alamar blue assay; procedure, shortened: as §1
[32] = test system: Mycobacterium tuberculosis variant bovis BCG; experiment: Antimicrobial activity against Mycobacterium bovis BCG ML1075 carrying transposon IS1096::Km inserted at +899bp of gca gene by microplate Alamar blue assay; procedure, shortened: as §1
[33] = test system: Mycobacterium tuberculosis variant bovis BCG; experiment: Antimicrobial activity against Mycobacterium bovis BCG ML1010 carrying transposon IS1096::Km inserted at +43bp of ppe gene by microplate Alamar blue assay; procedure, shortened: as §1
[34] = test system: Mycobacterium tuberculosis variant bovis BCG; experiment: Antimicrobial activity against Mycobacterium bovis BCG ML1029 carrying transposon IS1096::Km inserted at +524bp of bcg2734c gene by microplate Alamar blue assay; procedure, shortened: as §1
[35] = test system: Mycobacterium tuberculosis variant bovis BCG; experiment: Antimicrobial activity against Mycobacterium bovis BCG ML1060 carrying transposon IS1096::Km inserted at -206bp of fadD25/mmpL12 gene by microplate Alamar blue assay; procedure, shortened: as §1

CC1(C)S[C@@H]2[C@H](NC(=O)[C@H](N)c3ccccc3)C(=O)N2[C@H]1C(=O)O [AMPICILLIN]
MIC [1]: 2000 µg/mL (≈ 5720 µM)
MIC [2]: 500 µg/mL (≈ 1430 µM)
MIC [3]: > 500 µg/mL
MIC [4]: 250 µg/mL (≈ 715 µM)
MIC [5]: 2000 µg/mL (≈ 5720 µM)
MIC [6]: 2000 µg/mL (≈ 5720 µM)
MIC [7]: > 2000 µg/mL
MIC [8]: > 500 µg/mL
MIC [9]: > 2000 µg/mL
MIC [10]: 2000 µg/mL (≈ 5720 µM)
MIC [11]: 250 µg/mL (≈ 715 µM)
MIC [12]: 2000 µg/mL (≈ 5720 µM)
MIC [13]: 2000 µg/mL (≈ 5720 µM)
MIC [14]: 2000 µg/mL (≈ 5720 µM)
MIC [15]: 250 µg/mL (≈ 715 µM)
MIC [16]: > 2000 µg/mL
MIC [17]: 250 µg/mL (≈ 715 µM)
MIC [18]: 2000 µg/mL (≈ 5720 µM)
MIC [19]: > 2000 µg/mL
MIC [20]: 2000 µg/mL (≈ 5720 µM)
MIC [21]: 2000 µg/mL (≈ 5720 µM)
MIC [22]: 2000 µg/mL (≈ 5720 µM)
MIC [23]: 250 µg/mL (≈ 715 µM)
MIC [24]: 250 µg/mL (≈ 715 µM)
MIC [25]: 2000 µg/mL (≈ 5720 µM)
MIC [26]: 2000 µg/mL (≈ 5720 µM)
MIC [27]: 500 µg/mL (≈ 1430 µM)
Ratio [28]: 2
MIC [29]: > 2000 µg/mL
MIC [30]: 2000 µg/mL (≈ 5720 µM)
MIC [31]: 2000 µg/mL (≈ 5720 µM)
MIC [32]: 2000 µg/mL (≈ 5720 µM)
MIC [33]: 500 µg/mL (≈ 1430 µM)
MIC [34]: > 2000 µg/mL
MIC [35]: 250 µg/mL (≈ 715 µM)

O=C(N[C@H](CO)[C@H](O)c1ccc([N+](=O)[O-])cc1)C(Cl)Cl [CHLORAMPHENICOL]
MIC [4]: 32 µg/mL (≈ 99 µM)
MIC [21]: 512 µg/mL (≈ 1580 µM)
Ratio [28]: 1

CC[C@H]1OC(=O)[C@H](C)[C@@H](O[C@H]2C[C@@](C)(OC)[C@@H](O)[C@H](C)O2)[C@H](C)[C@@H](O[C@@H]2O[C@H](C)C[C@H](N(C)C)[C@H]2O)[C@](C)(O)C[C@@H](C)C(=O)[C@H](C)[C@@H](O)[C@]1(C)O [ERYTHROMYCIN]
MIC [4]: 10 µg/mL (≈ 13.6 µM)
Ratio [28]: 4

CO[C@@H]1[C@@H](OC(N)=O)[C@@H](O)[C@H](Oc2ccc3c(O)c(NC(=O)c4ccc(O)c(CC=C(C)C)c4)c(=O)oc3c2C)OC1(C)C [NOVOBIOCIN]
MIC [4]: 8 µg/mL (≈ 13.1 µM)
Ratio [28]: 2

CN[C@@H]1[C@H](O[C@H]2[C@H](O[C@H]3[C@H](O)[C@@H](O)[C@H](N=C(N)N)[C@@H](O)[C@@H]3N=C(N)N)O[C@@H](C)[C@]2(O)C=O)O[C@@H](CO)[C@H](O)[C@H]1O [STREPTOMYCIN]
MIC [21]: 16 µg/mL (≈ 27.5 µM)

CN(C)[C@@H]1C(O)=C(C(N)=O)C(=O)[C@@]2(O)C(O)=C3C(=O)c4c(O)cccc4[C@@](C)(O)[C@H]3C[C@@H]12 [TETRACYCLINE]
MIC [4]: 0.3 µg/mL (≈ 0.675 µM)
MIC [21]: > 16 µg/mL
Ratio [28]: 1

CN[C@H](CC(C)C)C(=O)N[C@H]1C(=O)N[C@@H](CC(N)=O)C(=O)N[C@H]2C(=O)N[C@H]3C(=O)N[C@H](C(=O)N[C@H](C(=O)O)c4cc(O)cc(O)c4-c4cc3ccc4O)[C@H](O)c3ccc(c(Cl)c3)Oc3cc2cc(c3O[C@@H]2O[C@H](CO)[C@@H](O)[C@H](O)[C@H]2O[C@H]2C[C@](C)(N)[C@H](O)[C@H](C)O2)Oc2ccc(cc2Cl)[C@H]1O [VANCOMYCIN]
MIC [4]: 2.5 µg/mL (≈ 1.73 µM)
MIC [21]: 20 µg/mL (≈ 13.8 µM)
Ratio [28]: 2
